Source: ChEMBL document CHEMBL1165882, “Synthesis and modulation properties of imidazo[4,5-b]pyridin-7-one and indazole-4,7-dione derivatives towards the Cryptosporidium parvum CpABC3 transporter” (Eur J Med Chem, 2010)

Assays:
Cryptosporidium parvum = assay: Binding affinity to Cryptosporidium parvum recombinant H6-NBD1 of ABC3 transporter expressed in Escherichia coli BL21(DE3) assessed as intrinsic fluorescence quenching at 100 uM relative to control
Outline: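 His6-tagged NBD1 purified on Ni-NTA, dialyzed against 50 mM Tris pH 7.3/100 mM KCl/0.02% HECAMEG/20% glycerol. Protein 0.25–0.5 μM in 50 mM Tris pH 7.3, 100 mM KCl, 0.02% HECAMEG; compounds 100 μM from DMSO stocks (≤2.5% DMSO), 30 min at 20 ± 2 °C. Excitation 295 nm, emission 328 nm; % of dialysis-buffer/solvent control; triplicates, 3 separate experiments.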

[1] = Inhibition of Cryptosporidium parvum recombinant H6-NBD1 of ABC3 transporter ATPase activity expressed in Escherichia coli BL21(DE3) after 10 mins
Outline: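 Purified His6-NBD1 (2.5 μM final) incubated 10 min at 37 °C in 50 mM Tris pH 7.3, 100 mM KCl, 4 mM MgCl2, 0.02% HECAMEG with serially diluted compounds at various ATP concentrations. Reaction products quantified in triplicate by reverse-phase HPLC, detection at 254 nm; inhibition type and Ki by non-linear regression.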

SMILES	Activity (Cryptosporidium parvum) [%]	Ki ([1]; read-out: Ki) [µM]	Ki [1]
Nc1ncnc2c1ncn2[C@@H]1O[C@H](COP(=O)(O)OP(=O)(O)OP(=O)(O)O)[C@H]2OC3(O[C@H]21)C([N+](=O)[O-])=CC(=[N+]([O-])[O-])C=C3[N+](=O)[O-] (some centres undefined) [TNP-ATP]	33.1	36.6	–
CCOC(=O)CCCn1ccc(=O)c2c1ncn2Cc1ccccc1	80.1	–	–
Cc1nc(Cn2ncc3c2C(=O)C=CC3=O)cs1	21.6	116	–
CCOC(=O)C(C)n1ccc(=O)c2c1ncn2Cc1ccccc1 (racemic)	69.3	232	–
CC(=O)[C@H]1CC[C@H]2[C@@H]3CCC4=CC(=O)CC[C@]4(C)[C@H]3CC[C@]12C	71.7	–	–
O=C1C=CC(=O)c2c1cnn2Cc1ccccc1	22.9	–	–
CC(C)(C)OC(=O)NCCCn1ccc(=O)c2c1ncn2Cc1ccccc1	96.1	539	–
CC(C)(C)OC(=O)NCCCCCCn1ccc(=O)c2c1ncn2Cc1ccccc1	60.8	–	Not Active
CCOC(=O)Cn1ccc(=O)c2c1ncn2Cc1ccccc1	85.5	–	–
